Data: ChEMBL document CHEMBL3585248, “Amorfrutins Are Natural PPARγ Agonists with Potent Anti-inflammatory Properties” (J Nat Prod, 2015)
Active and inactive are the calls of the source. The calls are words filed in the database; no cut-off is given here.

Assays:
HT-29 [1] = assay: Cytotoxicity against human HT-29 cells assessed as reduction in cell viability after 54 hrs by CytoTox-Glo assay; settings: HT-29, 54 h
HT-29 [2] = assay: Cytotoxicity against human HT-29 cells assessed as cell viability up to 5 uM after 54 hrs by CytoTox-Glo assay; format: cell-based; settings: ht-29, 54 h
[3] = target: T1, Peroxisome proliferator-activated receptor gamma (Homo sapiens) (UniProt P37231); assay: Agonist activity at PPARgamma in human HT29 cells assessed as reduction in TNFalpha-induced GROgamma gene expression at 10 uM after 48 hrs by real-time qPCR analysis; format: cell-based; settings: HT-29
T1 sequence (whole entry): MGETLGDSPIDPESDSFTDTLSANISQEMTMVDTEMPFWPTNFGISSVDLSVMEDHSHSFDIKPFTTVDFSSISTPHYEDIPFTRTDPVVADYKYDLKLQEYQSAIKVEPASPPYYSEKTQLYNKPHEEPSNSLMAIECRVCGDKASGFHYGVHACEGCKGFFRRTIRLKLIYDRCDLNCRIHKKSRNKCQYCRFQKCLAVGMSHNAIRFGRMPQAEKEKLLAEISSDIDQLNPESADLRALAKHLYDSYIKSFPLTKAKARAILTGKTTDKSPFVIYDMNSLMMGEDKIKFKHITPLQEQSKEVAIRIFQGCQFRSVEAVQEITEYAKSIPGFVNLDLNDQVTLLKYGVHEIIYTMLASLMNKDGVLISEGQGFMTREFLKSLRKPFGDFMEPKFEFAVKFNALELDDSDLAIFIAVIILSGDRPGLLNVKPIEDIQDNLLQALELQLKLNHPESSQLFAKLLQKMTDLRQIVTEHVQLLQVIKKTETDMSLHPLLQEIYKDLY
In short: (§1)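 HT-29 cells pretreated 48 h with 10 μM compound in 0.1% DMSO, then stimulated 6 h with 1 ng/mL TNF-α. Total RNA isolated with DNase digestion, reverse-transcribed, then SYBR Green qPCR run for 40 cycles. Expression normalized to GAPDH by 2−ΔΔCt and reported relative to DMSO-treated cells. Biological triplicates, mean ± SD; one-way ANOVA with Dunnett's test.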

[4] = target: T1, Peroxisome proliferator-activated receptor gamma (Homo sapiens); assay: Agonist activity at PPARgamma in human HT29 cells assessed as reduction in TNFalpha-induced COX2 gene expression at 10 uM after 48 hrs by real-time qPCR analysis; format: cell-based; settings: HT-29
In short: as §1

[5] = target: T1, Peroxisome proliferator-activated receptor gamma (Homo sapiens); assay: Agonist activity at PPARgamma in human HT29 cells assessed as reduction in TNFalpha-induced IL8 gene expression in PPARgamma knockdown human HT29 cells at 10 uM after 48 hrs by real-time qPCR analysis; format: cell-based; settings: HT-29
In short: (§2)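 PPARγ knocked down in HT-29 cells by transfection with 30 nM siRNA, with negative-control siRNA alongside. Cells then given 10 μM compound for 48 h and 1 ng/mL TNF-α for 6 h. Marker mRNA measured by SYBR Green qPCR, normalized to GAPDH by 2−ΔΔCt. Biological triplicates.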

[6] = target: T1, Peroxisome proliferator-activated receptor gamma (Homo sapiens); assay: Agonist activity at PPARgamma in human HT29 cells assessed as reduction in TNFalpha-induced IL8 gene expression in at 10 uM after 48 hrs by ELISA; format: cell-based; settings: HT-29
In short: (§3)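 HT-29 cells in DMEM-F12 with 5% FBS, seeded a day ahead; 10 μM compound or 0.1% DMSO control for 48 h, then 1 ng/mL TNF-α for 6 h. Culture supernatants centrifuged at 4 °C, stored at −80 °C. Secreted MIP-3α/CCL20, IL-8 and GRO-α quantified by ELISA. Mean ± SD; compared with TNF-α alone.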

[7] = target: T1, Peroxisome proliferator-activated receptor gamma (Homo sapiens); assay: Agonist activity at PPARgamma in human HT29 cells assessed as reduction in TNFalpha-induced GROalpha gene expression at 10 uM after 48 hrs by real-time qPCR analysis; format: cell-based; settings: HT-29
In short: as §1

[8] = target: T1, Peroxisome proliferator-activated receptor gamma (Homo sapiens); assay: Agonist activity at PPARgamma in human HT29 cells assessed as reduction in TNFalpha-induced GRO-alpha gene expression in at 10 uM after 48 hrs by ELISA; format: cell-based; settings: HT-29
In short: as §3

[9] = target: T1, Peroxisome proliferator-activated receptor gamma (Homo sapiens); assay: Agonist activity at PPARgamma in human HT29 cells assessed as reduction in TNFalpha-induced IL-1beta gene expression at 10 uM after 48 hrs by real-time qPCR analysis; format: cell-based; settings: HT-29
In short: as §1

[10] = target: T1, Peroxisome proliferator-activated receptor gamma (Homo sapiens); assay: Agonist activity at PPARgamma in human HT29 cells assessed as reduction in TNFalpha-induced MIP3alpha gene expression in PPARgamma knockdown human HT29 cells at 10 uM after 48 hrs by real-time qPCR analysis; format: cell-based; settings: HT-29
In short: as §2

[11] = target: T1, Peroxisome proliferator-activated receptor gamma (Homo sapiens); assay: Agonist activity at PPARgamma in human HT29 cells assessed as reduction in TNFalpha-induced GROalpha gene expression in PPARgamma knockdown human HT29 cells at 10 uM after 48 hrs by real-time qPCR analysis; format: cell-based; settings: HT-29
In short: as §2

[12] = target: T1, Peroxisome proliferator-activated receptor gamma (Homo sapiens); assay: Agonist activity at PPARgamma in human HT29 cells assessed as reduction in TNFalpha-induced MIP3alpha gene expression at 10 uM after 48 hrs by real-time qPCR analysis; format: cell-based; settings: HT-29
In short: as §1

HT-29 [13] = assay: Cytotoxicity against human HT-29 cells assessed as cell viability at 10 uM after 54 hrs by CytoTox-Glo assay; format: cell-based; settings: ht-29, 54 h
[14] = target: T1, Peroxisome proliferator-activated receptor gamma (Homo sapiens); assay: Agonist activity at PPARgamma in human HT29 cells assessed as reduction in TNFalpha-induced IL8 gene expression at 10 uM after 48 hrs by real-time qPCR analysis; format: cell-based; settings: HT-29
In short: as §1

[15] = target: T1, Peroxisome proliferator-activated receptor gamma (Homo sapiens); assay: Agonist activity at PPARgamma in human HT29 cells assessed as reduction in TNFalpha-induced MIP3alpha gene expression in at 10 uM after 48 hrs by ELISA; format: cell-based; settings: HT-29
In short: as §3

[16] = target: T1, Peroxisome proliferator-activated receptor gamma (Homo sapiens); assay: Agonist activity at PPARgamma in human HT29 cells assessed as reduction in TNFalpha-induced COX2 gene expression in PPARgamma knockdown human HT29 cells at 10 uM after 48 hrs by real-time qPCR analysis; format: cell-based; settings: HT-29
In short: as §2

inhibition [3] | inhibition [4] | inhibition [5] | Activity [6] | inhibition [7] | Activity [8] | inhibition [9] | inhibition [10] | inhibition [11] | inhibition [12] | inhibition [14] | Activity [15] | inhibition [16] | SMILES | IC50 (HT-29 [1]) | Activity (HT-29 [2]) | Activity (HT-29 [13])
– | – | – | – | – | – | – | – | – | – | – | – | – | COc1cc(CCc2ccccc2)c(C(=O)O)c(O)c1C/C=C(\C)CCC=C(C)C | 30.5 µM | Non-toxic | –
inactive | Active | inactive | Active | Active | Active | inactive | Active | inactive | Active | Active | Active | Active | COc1cc(CCc2ccccc2)c(C(=O)O)c(O)c1CC=C(C)C [AMORFRUTIN A] | 50.8 µM | – | Non-toxic
